Measurements from different studies.
Compare with care: the assays were run in different laboratories.
Cell line: THP-1

Compound | effect on | action | method | time | notes | IC50
O=[N+]([O-])c1c[nH]nc1-c1nc(-c2ccc3oc4ccccc4c3c2)no1 | cell growth or viability | – | LDH | 24 h | – | 9.8 µg/mL
COc1cc(-c2nc(C(=O)Nc3nnc(-c4cc5ccccc5n4C)s3)cc3c2[nH]c2ccccc23)cc(OC)c1OC | cell growth or viability | – | MTT | 72 h | – | 8780 nM
NC[C@H](O)c1ccc(O)c(O)c1 | TNF-α release | inhibitor | – | 17 h | LPS-stimulated | 100 nM
O=C(Nc1nnc(-c2cc3ccccc3[nH]2)s1)c1cc2c([nH]c3ccccc32)c(-c2ccccc2)n1 | cell growth or viability | – | MTT | 72 h | – | 3570 nM
CC(C)(C)NCC(O)c1cc(O)cc(O)c1 (centres unmarked) | TNF-α release | inhibitor | – | 17 h | LPS-stimulated | 2180 nM
O=C(/C=C/C=C/c1ccc2c(c1)OCO2)N1CCCCC1 | cell growth or viability | – | MTT | 48 h | – | > 50 µg/mL
COc1cccc2c1C(=O)c1c(O)c3c(c(O)c1C2=O)C[C@@](O)(C(=O)CO)C[C@@H]3O[C@H]1C[C@H](N)[C@H](O)[C@H](C)O1 | cell growth or viability | – | MTT | 72 h | – | 3250 nM
CC(C)(C)c1ccc(S(=O)(=O)/C=C/C#N)cc1 | TNF-α release | inhibitor | – | 17 h | LPS-stimulated | 740 nM
COc1cc(/C=C/C(=O)CC(=O)/C=C/c2ccc(O)c(OC)c2)ccc1O | cell growth or viability | – | MTT | 48 h | – | 24 µg/mL
NCCc1c[nH]cn1 | TNF-α release | inhibitor | ELISA | 17 h | LPS-stimulated | 710 nM
N[C@@H](CC(=O)N1CCN(C(c2ccc(F)cc2)c2ccc(F)cc2)CC1)C(=O)N1Cc2ccccc2C1 | cell growth or viability | – | ATP luminescence | 48 h | – | 2740 nM
COc1ccc(-c2nc(C(=O)Nc3nnc(-c4cc5ccccc5n4C)s3)cc3c2[nH]c2ccccc23)cc1 | cell growth or viability | – | MTT | 72 h | – | 14400 nM
CC(C)NC[C@@H](O)c1ccc(O)c(O)c1 | TNF-α release | inhibitor | – | 17 h | LPS-stimulated | 71 nM
CC[C@@H](C)[C@H](N)C(=O)N1Cc2ccccc2C1 | cell growth or viability | – | ATP luminescence | 48 h | – | 2500 nM
Nc1ncc(-c2cnn(C3CCNCC3)c2)cc1-c1nnc(CC2CC2)o1 | cell growth or viability | – | trypan blue | 72 h | – | 163 nM
CCn1c(-c2nnc(NC(=O)c3cc4c([nH]c5ccccc54)c(-c4ccc(C)cc4)n3)s2)cc2ccccc21 | cell growth or viability | – | MTT | 72 h | – | 38900 nM
COc1cc2nccc(Oc3ccc(NC(=O)C4(C(=O)Nc5ccc(F)cc5)CC4)cc3)c2cc1OC | cell growth or viability | – | trypan blue | 72 h | – | 2920 nM
O=C(Nc1nnc(-c2cc3ccccc3[nH]2)s1)c1cc2c([nH]c3ccccc32)c(-c2ccc(Cl)cc2)n1 | cell growth or viability | – | MTT | 72 h | – | 4380 nM
CNCC(O)c1ccc(O)c(O)c1 (racemic) | TNF-α release | inhibitor | – | 17 h | LPS-stimulated | 150 nM
C#CCSc1nc(Sc2nnnn2-c2ccccc2)c2nnn(Cc3ccc(OC)cc3)c2n1 | cell growth or viability | – | MTS | 6 days | – | 2520 nM
